Laboratory results taken from ChEMBL document CHEMBL1125286, “Zatosetron, a potent, selective, and long-acting 5HT3 receptor antagonist: synthesis and structure-activity relationships” (J Med Chem, 1992).

Assays:
[1] = target: T1, Serotonin 3 (5-HT3) receptor (Rattus norvegicus) (UniProt P35563+Q9JJ16); assay: 5-hydroxytryptamine 3 receptor antagonistic activity was measured by the inhibition of 5H+ T-induced bradycardia after iv administration of 1 ug/kg dose in urethane-anesthetized rats; format: functional, organism-based
How it was run: (§1)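 Urethane-anesthetized rats. First 5HT challenge 30 μg/kg iv gives a transient bradycardia. Once heart rate is back at steady state (≤5 min), test compound or saline goes in via the femoral vein. 5HT 30 μg/kg iv is repeated 15 min later. % inhibition is the difference between first and second bradycardia at peak, each animal its own control. Means ± SEM, groups of 3–16 rats.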

[2] = target: T1, Serotonin 3 (5-HT3) receptor (Rattus norvegicus); assay: 5-hydroxytryptamine 3 receptor antagonistic activity measured by inhibition of 5-HT-induced bradycardia (iv administration 10 ug/kg dose in urethane-anesthetized rats); format: functional, organism-based; how it was run: as §1
[3] = target: T1, Serotonin 3 (5-HT3) receptor (Rattus norvegicus); assay: 5-hydroxytryptamine 3 receptor antagonistic activity was measured by the inhibition of 5H+ T-induced bradycardia after iv administration of 3 ug/kg dose in urethane-anesthetized rats; format: functional, organism-based
How it was run: (§2)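 Urethane-anesthetized rats; antagonist or saline given iv via femoral vein after heart rate settled (≤5 min) from an initial 5HT challenge (30 µg/kg iv). 5HT was given again 15 min later. Peak bradycardia measured, each rat its own control; % inhibition = difference between first and second responses. Groups of 3–16 rats, means ± SEM.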

[4] = target: T1, Serotonin 3 (5-HT3) receptor (Rattus norvegicus); assay: 5-hydroxytryptamine 3 receptor antagonistic activity was measured by the inhibition of 5H+ T-induced bradycardia after po administration of 100 ug/kg dose in urethane-anesthetized rats; format: functional, organism-based
How it was run: (§3)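 Fasted rats dosed by gavage (5 mL/kg) with compound or distilled-water vehicle. Urethane anesthesia and surgical preparation 15–20 min before challenge. 5HT 0.03 mg/kg iv given 1 h after dosing. Peak bradycardia is compared with vehicle-treated controls. Means ± SEM, groups of 3–11 rats.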

[5] = target: T1, Serotonin 3 (5-HT3) receptor (Rattus norvegicus); assay: 5-hydroxytryptamine 3 receptor antagonistic activity was measured by the inhibition of 5H+ T-induced bradycardia after po administration of 1000 ug/kg dose in urethane-anesthetized rats; format: functional, organism-based; how it was run: as §3
[6] = target: T1, Serotonin 3 (5-HT3) receptor (Rattus norvegicus); assay: Inhibition of 5-HT-induced bradycardia by 5-hydroxytryptamine 3+; format: functional
[7] = target: T1, Serotonin 3 (5-HT3) receptor (Rattus norvegicus); assay: Compound was tested for the inhibition of 5-HT-induced bradycardia after peroral administration of 0.3 mg/kg at 0.5 hours in urethane-anesthetized rats; format: functional, organism-based; design: dose 0.3 mg/kg; conditions: at 0.3 mg/kg
How it was run: (§4)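 Duration study. Antagonist or vehicle is given by oral gavage to conscious rats. Rats are then urethane-anesthetized, surgically prepared and challenged with 5HT 0.03 mg/kg iv at the stated time after dosing. Peak inhibition of bradycardia is measured against vehicle-treated controls. Means ± SEM, groups of 3–11 rats.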

[8] = target: T1, Serotonin 3 (5-HT3) receptor (Rattus norvegicus); assay: Compound was tested for the inhibition of 5-HT-induced bradycardia after peroral administration of 0.3 mg/kg at 1 hour in urethane-anesthetized rats; format: functional, organism-based; design: dose 0.3 mg/kg; conditions: at 0.3 mg/kg; how it was run: as §4
[9] = target: T1, Serotonin 3 (5-HT3) receptor (Rattus norvegicus); assay: Compound was tested for the inhibition of 5-HT-induced bradycardia after peroral administration of 0.3 mg/kg at 3 hours in urethane-anesthetized rats; format: functional, organism-based; design: dose 0.3 mg/kg; conditions: at 0.3 mg/kg; how it was run: as §4
[10] = target: T1, Serotonin 3 (5-HT3) receptor (Rattus norvegicus); assay: Compound was tested for the inhibition of 5-HT-induced bradycardia after peroral administration of 0.3 mg/kg at 6 hours in urethane-anesthetized rats; format: functional, organism-based; design: dose 0.3 mg/kg; conditions: at 0.3 mg/kg; how it was run: as §4
[11] = tested on: Serotonin 3 receptor (Cavia porcellus); assay: In vitro binding affinity was measured for 5-hydroxytryptamine 3 receptor in the guinea pig ileum.
[12] = target: T1, Serotonin 3 (5-HT3) receptor (Rattus norvegicus); assay: Compound was tested for the inhibition of 5-HT-induced bradycardia after peroral administration in urethane-anesthetized rats
[13] = target: T1, Serotonin 3 (5-HT3) receptor (Rattus norvegicus); assay: 5-hydroxytryptamine 3 receptor antagonistic activity as inhibition of 5-HT-induced bradycardia after iv administration of 100 ug/kg dose in urethane-anesthetized rats; format: functional, organism-based; how it was run: as §1
[14] = target: T1, Serotonin 3 (5-HT3) receptor (Rattus norvegicus); assay: Compound was tested for the inhibition of 5-HT-induced bradycardia after intravenous administration of 1 ug/kg dose in urethane-anesthetized rats; format: functional, organism-based; how it was run: as §2
[15] = target: T1, Serotonin 3 (5-HT3) receptor (Rattus norvegicus); assay: Compound was tested for the inhibition of 5-HT-induced bradycardia after peroral administration of 10 mg/kg at 1 hour in urethane-anesthetized rats; format: functional, organism-based; design: dose 10 mg/kg; conditions: at 10 mg/kg; how it was run: as §4
[16] = target: T1, Serotonin 3 (5-HT3) receptor (Rattus norvegicus); assay: Compound was tested for the inhibition of 5-HT-induced bradycardia after peroral administration of 1000 ug/kg dose in urethane-anesthetized rats; format: functional, organism-based; how it was run: as §3
[17] = target: T1, Serotonin 3 (5-HT3) receptor (Rattus norvegicus); assay: Compound was tested for the inhibition of 5-HT-induced bradycardia after peroral administration of 10 mg/kg at 3 hours in urethane-anesthetized rats; format: functional, organism-based; design: dose 10 mg/kg; conditions: at 10 mg/kg; how it was run: as §4
[18] = target: T1, Serotonin 3 (5-HT3) receptor (Rattus norvegicus); assay: Compound was tested for the inhibition of 5-HT-induced bradycardia after peroral administration of 0.03 mg/kg at 1 hour in urethane-anesthetized rats; format: functional, organism-based; design: dose 0.03 mg/kg; conditions: at 0.03 mg/kg; how it was run: as §4
[19] = target: T1, Serotonin 3 (5-HT3) receptor (Rattus norvegicus); assay: Compound was tested for the inhibition of 5-HT-induced bradycardia after peroral administration of 0.03 mg/kg at 3 hours in urethane-anesthetized rats; format: functional, organism-based; design: dose 0.03 mg/kg; conditions: at 0.03 mg/kg; how it was run: as §4
[20] = target: T1, Serotonin 3 (5-HT3) receptor (Rattus norvegicus); assay: Compound was tested for the inhibition of 5-HT-induced bradycardia after peroral administration of 0.03 mg/kg at 6 hours in urethane-anesthetized rats; format: functional, organism-based; design: dose 0.03 mg/kg; conditions: at 0.03 mg/kg; how it was run: as §4

Structure (SMILES) | inhibition [1] | inhibition [2] | inhibition [3] | inhibition [4] | inhibition [5] | ED50 [6] | inhibition [7] | inhibition [8] | inhibition [9] | inhibition [10] | -Log KB [11] | ED50 [12] | inhibition [13] | inhibition [14] | inhibition [15] | inhibition [16] | inhibition [17] | inhibition [18] | inhibition [19] | inhibition [20]
CC1Cc2cc(Cl)cc(C(=O)OC3CC4CCC(C3)N4C)c2O1 (stereo not given) | 5.6% | 69% | 50.8% | 33.1% | 94.7% | 0.0042 mg/kg | 92.6% | 66.2% | 60.5% | 0% | 7.88 | 0.179 mg/kg | – | – | – | – | – | – | – | –
Cc1cc2c(c(C(=O)OC3CC4CCC(C3)N4C)c1)OC(C)C2 (stereo not given) | – | 66.7% | 14.4% | – | – | 0.0126 mg/kg | – | – | – | – | 7.32 | 5.17 mg/kg | 78.2% | 3.3% | 74.8% | 11.6% | 0% | – | – | –
CN1[C@@H]2CC[C@H]1C[C@@H](OC(=O)c1cc(Cl)cc3c1OC(C)(C)C3)C2 | – | 82.7% | 19.3% | – | – | 0.0046 mg/kg | – | – | – | – | 7.92 | 0.0088 mg/kg | – | – | – | – | – | 86.2% | 58% | 20.6%
